Measured values from ChEMBL document CHEMBL3826885, “Similarities and differences in affinity and binding modes of tricyclic pyrimido- and pyrazinoxanthines at human and rat adenosine receptors” (Bioorg Med Chem, 2016).
pKi: −log10 of the molar value.

Columns and labels:
[1] = molecular target: Adenosine receptor A2a (Rattus norvegicus) (UniProt P30543); assay: Displacement of [3H]MSX2 from Adenosine receptor A2a in rat brain striatal membranes at 1 uM; type: cell membranes; conditions: Membrane
Chain of Adenosine receptor A2a (Rattus norvegicus) (P30543 whole entry): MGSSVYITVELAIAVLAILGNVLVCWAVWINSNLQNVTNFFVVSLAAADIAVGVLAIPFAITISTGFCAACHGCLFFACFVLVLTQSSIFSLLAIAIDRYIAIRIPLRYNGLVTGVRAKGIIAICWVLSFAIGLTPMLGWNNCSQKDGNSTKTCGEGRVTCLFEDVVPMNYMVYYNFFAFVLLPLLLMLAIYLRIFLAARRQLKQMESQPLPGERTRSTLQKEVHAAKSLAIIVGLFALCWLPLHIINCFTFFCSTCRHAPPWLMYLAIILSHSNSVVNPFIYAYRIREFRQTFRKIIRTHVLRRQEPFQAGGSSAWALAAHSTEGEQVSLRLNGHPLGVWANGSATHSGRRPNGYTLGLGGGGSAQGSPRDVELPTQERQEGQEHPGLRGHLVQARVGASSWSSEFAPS
Outline: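 Native rat receptors: A1 in brain cortical membranes with [3H]CCPA, A2A in brain striatal membranes, from frozen unstripped rat brains. Compounds were first screened at a single high concentration in three independent experiments. Active compounds then had full inhibition curves over at least 3 orders of magnitude of concentration.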

[2] = molecular target: T1, Adenosine receptor A2b (Rattus norvegicus) (UniProt P29276); assay: Displacement of [3H]PSB-603 from recombinant rat adenosine receptor A2b expressed in CHO cell membranes at 1 uM
T1 sequence (whole entry): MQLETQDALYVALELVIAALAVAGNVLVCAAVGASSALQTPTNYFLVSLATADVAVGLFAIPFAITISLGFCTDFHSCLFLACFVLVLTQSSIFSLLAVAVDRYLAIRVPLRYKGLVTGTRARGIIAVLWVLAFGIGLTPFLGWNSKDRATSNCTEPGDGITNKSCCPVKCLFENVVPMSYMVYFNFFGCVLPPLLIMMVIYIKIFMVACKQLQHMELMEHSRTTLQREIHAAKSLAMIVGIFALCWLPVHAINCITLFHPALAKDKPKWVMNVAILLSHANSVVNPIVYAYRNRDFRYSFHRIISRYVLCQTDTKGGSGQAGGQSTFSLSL
Outline: (§1)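 Membranes came from CHO cells expressing recombinant receptors (human A1, A2A, A2B, A3; rat A2B, A3). Radioligands were [3H]CCPA for A1 and [3H]PSB-11 or [3H]NECA for A3. A single high concentration was screened first, in three experiments for A1/A2A and two for A2B/A3. Full inhibition curves spanning at least 3 log units were run for potent compounds.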

[3] = molecular target: T2, Adenosine receptor A3 (Rattus norvegicus) (UniProt P28647); assay: Displacement of [3H]NECA from recombinant rat adenosine receptor A3 expressed in CHO cell membranes at 1 uM; outline: as §1
T2 sequence (whole entry): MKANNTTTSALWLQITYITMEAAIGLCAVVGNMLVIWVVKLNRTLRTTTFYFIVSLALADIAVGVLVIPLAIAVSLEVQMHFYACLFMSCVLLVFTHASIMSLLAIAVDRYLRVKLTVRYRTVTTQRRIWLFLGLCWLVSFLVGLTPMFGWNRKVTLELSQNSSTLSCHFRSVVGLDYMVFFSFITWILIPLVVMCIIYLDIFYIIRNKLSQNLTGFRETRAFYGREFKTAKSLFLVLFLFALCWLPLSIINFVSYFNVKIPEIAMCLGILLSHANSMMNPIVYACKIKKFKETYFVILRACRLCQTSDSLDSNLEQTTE

[4] = molecular target: T3, Adenosine receptor A1 (Homo sapiens, UniProt P30542); assay: Displacement of [3H]CCPA from recombinant human adenosine receptor A1 expressed in CHO cell membranes; outline: as §1
T3 sequence (P30542 whole entry): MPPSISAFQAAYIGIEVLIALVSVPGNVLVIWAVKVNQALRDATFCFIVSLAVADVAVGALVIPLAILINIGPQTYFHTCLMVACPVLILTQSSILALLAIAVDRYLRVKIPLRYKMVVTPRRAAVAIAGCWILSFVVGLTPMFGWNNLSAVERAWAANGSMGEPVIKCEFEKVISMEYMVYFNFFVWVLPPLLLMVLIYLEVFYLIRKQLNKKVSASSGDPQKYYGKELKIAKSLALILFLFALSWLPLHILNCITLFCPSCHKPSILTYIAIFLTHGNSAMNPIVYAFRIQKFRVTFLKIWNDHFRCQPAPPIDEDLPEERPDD

[5] = molecular target: T4, Adenosine receptor A1 (Homo sapiens) (UniProt P30542); assay: Displacement of [3H]CCPA from recombinant human adenosine receptor A1 expressed in CHO cell membranes at 1 uM; outline: as §1
T4 sequence (whole entry): T3 sequence (P30542 whole entry)

[6] = molecular target: T5, Adenosine receptor A2a (Homo sapiens, UniProt P29274); assay: Displacement of [3H]MSX2 from recombinant human adenosine receptor A2a expressed in CHO cell membranes; outline: as §1
T5 sequence (P29274 whole entry): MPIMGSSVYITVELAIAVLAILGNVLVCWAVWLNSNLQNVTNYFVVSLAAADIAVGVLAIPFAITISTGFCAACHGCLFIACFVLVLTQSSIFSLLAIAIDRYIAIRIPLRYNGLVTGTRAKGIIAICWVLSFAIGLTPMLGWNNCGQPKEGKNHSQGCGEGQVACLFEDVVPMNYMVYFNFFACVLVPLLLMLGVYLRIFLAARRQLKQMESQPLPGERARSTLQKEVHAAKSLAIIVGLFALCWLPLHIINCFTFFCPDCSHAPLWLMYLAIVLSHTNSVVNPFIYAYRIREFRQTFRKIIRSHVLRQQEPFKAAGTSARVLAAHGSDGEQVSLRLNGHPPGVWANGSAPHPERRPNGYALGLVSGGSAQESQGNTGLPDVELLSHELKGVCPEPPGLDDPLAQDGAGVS

[7] = molecular target: T5, Adenosine receptor A2a; assay: Displacement of [3H]MSX2 from recombinant human adenosine receptor A2a expressed in CHO cell membranes at 1 uM; outline: as §1
[8] = molecular target: T6, Adenosine receptor A2b (Homo sapiens, UniProt P29275); assay: Displacement of [3H]PSB-603 from recombinant human adenosine receptor A2b expressed in CHO cell membranes
T6 sequence (P29275 whole entry): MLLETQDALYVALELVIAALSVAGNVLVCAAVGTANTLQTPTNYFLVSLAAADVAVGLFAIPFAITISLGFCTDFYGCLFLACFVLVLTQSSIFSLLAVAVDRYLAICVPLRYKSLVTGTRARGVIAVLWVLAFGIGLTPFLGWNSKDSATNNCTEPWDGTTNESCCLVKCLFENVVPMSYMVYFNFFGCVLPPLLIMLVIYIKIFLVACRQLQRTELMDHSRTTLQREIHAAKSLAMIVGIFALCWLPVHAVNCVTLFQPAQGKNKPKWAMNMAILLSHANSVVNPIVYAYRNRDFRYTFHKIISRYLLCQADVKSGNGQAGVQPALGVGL
Outline: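 Membranes came from CHO cells expressing recombinant receptors (human A1, A2A, A2B, A3; rat A2B, A3). Radioligands were [3H]CCPA for A1 and [3H]PSB-11 or [3H]NECA for A3. A single high concentration was screened first, in three experiments for A1/A2A and two for A2B/A3.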

[9] = molecular target: T7, Adenosine receptor A2b (Homo sapiens) (UniProt P29275); assay: Displacement of [3H]PSB-603 from recombinant human adenosine receptor A2b expressed in CHO cell membranes at 1 uM; outline: as §1
T7 sequence (whole entry): T6 sequence (P29275 whole entry)

[10] = molecular target: T8, Adenosine receptor A3 (Homo sapiens) (UniProt P0DMS8); assay: Displacement of [3H]PSB11 from recombinant human adenosine receptor A3 expressed in CHO cell membranes at 1 uM; outline: as §1
T8 sequence (whole entry): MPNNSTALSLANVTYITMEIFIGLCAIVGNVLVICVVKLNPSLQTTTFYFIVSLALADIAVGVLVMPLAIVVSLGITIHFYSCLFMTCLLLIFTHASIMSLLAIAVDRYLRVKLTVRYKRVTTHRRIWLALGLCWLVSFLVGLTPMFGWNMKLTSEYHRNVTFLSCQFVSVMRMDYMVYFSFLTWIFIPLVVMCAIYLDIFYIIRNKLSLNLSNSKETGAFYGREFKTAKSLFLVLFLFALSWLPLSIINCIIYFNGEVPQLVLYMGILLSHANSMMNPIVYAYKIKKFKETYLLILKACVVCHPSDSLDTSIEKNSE

inhibition [1] | inhibition [2] | inhibition [3] | pKi [4] | inhibition [5] | pKi [6] | inhibition [7] | pKi [8] | inhibition [9] | inhibition [10] | SMILES
64% | 38% | 15% | 5.81 | 27% | 6.26 | 64% | 6.96 | 87% | 75% | CCCCn1c(=O)c2c(nc3n2CCCN3CCc2ccc(OCCN(CC)CC)cc2)n(CCCC)c1=O
53% | -2% | 6% | < 6.00 | 1% | 6.25 | 57% | < 6.00 | 6% | -3% | CCN(CC)CCOc1ccc(CCN2CCCn3c2nc2c3c(=O)n(C)c(=O)n2C)cc1
